High-throughput results from PubChem BioAssay.
DNMT1 block: blocks human DNA methyltransferase DNMT1. P26358. DNMT1 molecular beacon, Hinp1I cleavage, fluorescence. inhibition (reported as % activation of signal), % at 10 µM. actives 0.83% (n = 360,000); in the data active = inhibition above about 50%
SUMO1 PPI mod: SUMO1-SIM interaction modulation; P63165; SUMO1 binding to a labelled peptide, TR-FRET, 1 h; inhibition, % at 20 µM; actives 0.33% (n = 360,000); AID 602429; in the data active = inhibition above about 37%
Target sequence (P63165 whole entry, looked up): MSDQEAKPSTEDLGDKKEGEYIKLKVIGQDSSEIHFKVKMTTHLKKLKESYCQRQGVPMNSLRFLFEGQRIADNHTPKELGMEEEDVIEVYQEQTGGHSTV
LMPTP block: blocks human LMPTP phosphatase. P24666. recombinant LMPTP-A, OMFP fluorogenic substrate, fluorescence intensity. AID 651560. inhibition, % at 20 µM. actives 0.22% (n = 360,000);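 active = compounds that cut the enzyme signal by at least half of the control window in the single-dose screen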
Target sequence (P24666 whole entry, looked up): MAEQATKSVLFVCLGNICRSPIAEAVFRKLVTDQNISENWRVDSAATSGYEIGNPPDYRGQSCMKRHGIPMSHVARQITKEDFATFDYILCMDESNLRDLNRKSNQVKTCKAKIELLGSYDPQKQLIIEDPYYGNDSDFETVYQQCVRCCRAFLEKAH
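Test system: LMPTP-A, protein tyrosine phosphatase of low molecular weight; Input: 0.625 nM enzyme; Incubation: 50 min dark incubation at room temperature; Signal: endpoint fluorescence intensity from OMFP dephosphorylation; Read-out basis: % inhibition versus control wells.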
Scp-1 inhibitor: Scp-1 (human) phosphatase inhibition; inhibition, % at 20 µM; actives 0.88% (n = 340,000); Q9GZU7; Recombinant Scp1, phosphopeptide, malachite green phosphate absorbance;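 active = inhibition above about 50% at 20 µM, limit read from the data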
Target sequence (Q9GZU7 76-261 limits assumed): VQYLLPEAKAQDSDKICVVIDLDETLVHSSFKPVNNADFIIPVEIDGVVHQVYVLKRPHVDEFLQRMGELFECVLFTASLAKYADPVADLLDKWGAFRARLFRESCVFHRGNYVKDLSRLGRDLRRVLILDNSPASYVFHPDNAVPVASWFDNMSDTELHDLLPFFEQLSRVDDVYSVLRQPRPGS
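System: truncated SCP-1 phosphatase (76-261aa); medium: Tris acetate buffer pH 5.5 with MgCl2 and Tween-20; incubation: 45 min room-temperature reaction, 5 min colour, 30 min stabiliser; compound: single 20 µM dose, 1% DMSO; reagent: Phosphorylated 17-residue peptide substrate; read-out: % inhibition at 20 µM; technique: colorimetric free-phosphate detection, absorbance 630 nm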
STEP inh: inhibitors of human striatal-enriched phosphatase STEP; AID 588621; recombinant STEP, OMFP fluorogenic substrate, fluorescence; inhibition, % at 20 µM; actives 0.25% (n = 360,000);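 active = inhibition at 20 µM, scaled per plate between control wells, above about 37%, limit read from the data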
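System: STEP phosphatase, cell-free reaction; Buffer or medium: Bis-Tris pH 6.0 buffer with DTT, detergent; Incubation: 20 min at room temperature, dark; Measured by: fluorescence, 480/540 nm.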
Scp-1 conf: confirmation of human Scp-1 phosphatase inhibitors; recombinant SCP-1 catalytic domain, phosphate release, malachite green absorbance; AID 540281; inhibition, % at 20 µM; actives 61% (n = 2,500); shares compounds with Scp-1 inhibitor
MG interference: colorimetric interference in Scp-1 counter-screen; shares compounds with Scp-1 inhibitor; AID 540313; apparent inhibition (interference), % at 20 µM; 2,500 tested, under 10 active; Colorimetric interference counterscreen, malachite green absorbance 630 nm;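 also: compounds added after enzyme reaction finished so only phosphate colour detection is probed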
Scp1 DSF: Scp-1 (human) binding by thermal shift. shares compounds with Scp-1 inhibitor. Recombinant SCP1, Sypro Orange thermal shift Tm. thermal shift relative to vanadate control, % at 40 µM. actives 25% (n = 1,500). AID 540329;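 active = substances whose mean melting-temperature shift, as a percentage of the reference inhibitor's shift, reaches about 5.3%, limit read from the data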
Beacon interf DR: shows spectral interference in the DNMT1 beacon assay. shares compounds with DNMT1 block. molecular beacon fluorescence, spectral interference counter-screen. IC50, µM. 200 tested, under 10 active; call rule not given here
DNMT1 inh conf: confirmation of human DNMT1 inhibitors; actives 8% (n = 2,300); DNMT1 molecular beacon HinP1I cleavage, fluorescence; AID 602385; shares compounds with DNMT1 block; inhibition, % at 10 µM;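 active = average inhibition of at least 30% in the single-concentration confirmation test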
DNMT1 interf: shows spectral interference in the DNMT1 beacon assay. actives 1% (n = 2,300). shares compounds with DNMT1 block. DNMT1 molecular beacon spectral interference counterscreen, fluorescence 485/520. AID 602387. activation (fluorescence interference), % at 10 µM;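 active = activation of at least 30% at 10 µM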;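 also: DNMT1 catalytic domain with a HinP1I cleavage step and a FAM/dabcyl DNA beacon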
Each line names hits and unclear results; the compound was inactive in the other large screens (follow-up assays come after a bar, where shown). This is a sample that favours compounds with a hit; in the whole collection about 1.7% have one here.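 The calls were made as follows, unless noted: active = inhibition of at least 30% at 20 µM; inactive = the rest.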

CCOc1ccc(Cl)cc1S(=O)(=O)NCc1cccnc1	none
COc1ccc(C(C(=O)NC(C)(C)C)N(C(=O)CCC(=O)Nc2cc(C)on2)c2c(C)cccc2C)cc1 (centres undefined)	none
COc1ccc(C(=O)NCc2ccc3c(c2)cc(C)n3C)cc1	none
O=C(Cc1cccs1)Nc1ccc(S(=O)(=O)N2CCCCC2)cc1	DNMT1 block 57, Scp-1 inhibitor 89 | Scp-1 conf 64 | MG interference inactive | Scp1 DSF 6.6 | DNMT1 inh conf inactive | DNMT1 interf inactive
O=C1NC(=S)S/C1=C/c1ccc(N2CCOCC2)o1	none
Cc1ccsc1/C=C/C1=Cc2c(sc(NC(=O)CSc3n[nH]c(N)n3)c2C#N)C(C)(C)C1	DNMT1 block 89.7, Scp-1 inhibitor 58.2 | Scp-1 conf inactive | MG interference inactive | DNMT1 inh conf inactive | DNMT1 interf inactive
c1ccc(COc2ncnc3c2ncn3CCCNCC2CCCO2)cc1 (centres undefined)	none
O=C(/C=C/c1ccco1)NCC1OCCc2ccccc21 (centres undefined)	DNMT1 block 56, Scp-1 inhibitor 91 | Scp-1 conf 62 | MG interference inactive | Scp1 DSF inactive | DNMT1 inh conf inactive | DNMT1 interf inactive
COc1ccc(NC(=O)c2c(F)cccc2Cl)cc1S(=O)(=O)N1CCOCC1	none
COC(=O)CCC(=O)OC1(C)C(=O)C2=COC(c3ccc(OC)cc3)=CC2=C(Br)C1=O (centres undefined)	none (no result: DNMT1 block, SUMO1 PPI mod, LMPTP block, STEP inh)
O=C(NC1=NCCS1)C1CCN(S(=O)(=O)c2cc([N+](=O)[O-])ccc2Cl)CC1	DNMT1 block 75.9, Scp-1 inhibitor 90.7 | Scp-1 conf 77.0 | MG interference inactive | Scp1 DSF 11.4 | DNMT1 inh conf inactive | DNMT1 interf inactive
Cc1ccc(C(=O)NNC(=O)c2ccccc2O)cc1S(=O)(=O)N1CCCCC1	none
C=C(C)C(=O)Nc1cccc(C2=NOC3(C2)C[C@@H](C(N)=O)N(C(=O)/C=C/CC)C3)c1 (some centres undefined)	DNMT1 block 109.2, SUMO1 PPI mod 63.7, Scp-1 inhibitor 69.0 | Scp-1 conf 56.5 | MG interference inactive | Scp1 DSF inactive | Beacon interf DR inactive | DNMT1 inh conf 42.2 | DNMT1 interf inactive
O=C(O)c1ccc(N2C(=O)c3cccc4c(C(=O)O)ccc(c34)C2=O)cc1	DNMT1 block 90.6, Scp-1 inhibitor 71.8 | Scp-1 conf 45.2 | MG interference inactive | Scp1 DSF 11.9 | DNMT1 inh conf inactive | DNMT1 interf inactive
CCOC(=O)/C=c1\s/c(=C\c2ccc(C#N)cc2)c(=O)n1CC(=O)NCc1ccco1	DNMT1 block 50 | DNMT1 inh conf inactive | DNMT1 interf inactive
COc1ccccc1OCCOc1ccc(/C=C2/C(=N)N3OC(C)=CC3=NC2=O)cc1OC	DNMT1 block 88.2, Scp-1 inhibitor 96.5 | Scp-1 conf 67.8 | MG interference inactive | Scp1 DSF inactive | DNMT1 inh conf inactive | DNMT1 interf inactive
Cc1cc(/C=C\c2nc(O)c([N+](=O)[O-])c(=O)[nH]2)c(C)n1-c1ccccc1	DNMT1 block 74, Scp-1 inhibitor 68 | Scp-1 conf 71 | MG interference inactive | Scp1 DSF inactive | DNMT1 inh conf inactive | DNMT1 interf inactive
CC(C)c1ccc(NS(=O)(=O)c2ccc3c(c2)oc(=O)n3C)cc1	none | Scp-1 conf inactive | MG interference inactive
O=C(N=Nc1c(O)[nH]c2ccc([N+](=O)[O-])cc12)c1cc(-c2ccccc2Cl)nc2ccccc12	DNMT1 block 95.2, LMPTP block 79.8, Scp-1 inhibitor 94.8, STEP inh 85.2 | Scp-1 conf 77.3 | MG interference inactive | Scp1 DSF 8.8 | DNMT1 inh conf inactive | DNMT1 interf inactive
O=[N+]([O-])c1cnccc1-n1nnc2ccccc21	none (no result: DNMT1 block, Scp-1 inhibitor, STEP inh)
Cn1cnc(C(=O)NCc2ccccc2)c1C(=O)NCc1ccccc1	none
C=C(C)C(=O)Nc1cccc(C2=NOC3(C2)C[C@H](C(N)=O)N(C(=O)c2ccccc2)C3)c1 (some centres undefined)	DNMT1 block 90.8, Scp-1 inhibitor 87.8 | Scp-1 conf 65.1 | MG interference inactive | Scp1 DSF inactive | DNMT1 inh conf inactive | DNMT1 interf inactive
Cn1cnnc1SCC(=O)Nc1sc2c(c1C(N)=O)CCC2	DNMT1 block 85, SUMO1 PPI mod 43, Scp-1 inhibitor 65 | Scp-1 conf 73 | MG interference inactive | Scp1 DSF 13 | DNMT1 inh conf inactive | DNMT1 interf inactive
CN(CC(=O)Nc1ccccc1Br)C(=O)c1cc2c(s1)CCCCC2	none
COc1ccc(-c2ccc3c(c2)C2CC3CCN2S(=O)(=O)c2ccccc2C)cc1 (centres undefined)	none
O=C(COC(=O)c1cc2c(s1)CCC2)Nc1ccc(F)cc1	DNMT1 block 66, Scp-1 inhibitor 68 | Scp-1 conf 74 | MG interference inactive | Scp1 DSF inactive | Beacon interf DR inactive | DNMT1 inh conf inactive | DNMT1 interf inactive
COc1ccc(N2Cc3cccc(C(=O)O)c3C2=O)cc1	DNMT1 block 87, Scp-1 inhibitor 82 | Scp-1 conf 71 | MG interference inactive | Scp1 DSF inactive | DNMT1 inh conf inactive | DNMT1 interf inactive
COCCCN1C(=O)C(CC(=O)NC2CCCC2)CC(C(=O)N2CCOCC2)=C1C (centres undefined)	none (no result: Scp-1 inhibitor)
COc1cc(/C=C2\SC(=O)N(CCNC(=O)c3c(C)noc3C)C2=O)cc(OC)c1OC	none
COCCn1c(C)cc(C(=O)COC(=O)c2cc3c(s2)CCC3)c1C	DNMT1 block 105, Scp-1 inhibitor 52 | Scp-1 conf 70 | MG interference inactive | Scp1 DSF inactive | DNMT1 inh conf inactive | DNMT1 interf inactive
CCCn1nnnc1NCc1cccc(Cl)c1	none
